Test results reported in ChEMBL document CHEMBL1949592, “Synthesis and antiviral activity of 2'-deoxy-2'-fluoro-2'-C-methyl-7-deazapurine nucleosides, their phosphoramidate prodrugs and 5'-triphosphates” (Bioorg Med Chem Lett, 2011).

Key:
Huh-7 = test: Cytotoxicity against human HuH7 cells assessed as reduction of 50% rRNA level after 96 hrs; format: cell-based; settings: huh-7, 96 h
How it was run: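 Huh-7 cells carrying the HCV replicon were exposed to compound for 96 h. Toxicity was read as a fall in cellular rRNA.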

Hepatitis C virus = test: Antiviral activity against Hepatitis C virus infected in human HuH7 cells assessed as decrease in viral RNA level after 96 hrs by RT-PCR; format: functional, organism-based, Hepacivirus hominis; settings: Huh-7, 96 h
[1] = tested on: Human immunodeficiency virus 1; test: Antiviral activity against HIV1 LAV1 infected in PHA-stimulated human PBMC assessed as reduction in RT activity after 6 days by micromethod-based beta scintillation counting; format: functional, organism-based; settings: Human immunodeficiency virus 1, LAV1, 144 h
PBMC = test: Cytotoxicity against human PBMC after 6 days by trypan blue exclusion method; format: cell-based; settings: 144 h
CCRF-CEM = test: Cytotoxicity against human CEM cells after 6 days by trypan blue exclusion method; format: cell-based; settings: 144 h
Vero = test: Cytotoxicity against african green monkey Vero cells after 3 days by hemocytometer analysis; format: cell-based; settings: Chlorocebus sabaeus, 72 h

| Compound | CC50 (Huh-7) | EC50 (Hepatitis C virus) | EC90 (Hepatitis C virus) | EC50 [1] | EC90 [1] | IC50 (PBMC) | IC50 (CCRF-CEM) | IC50 (Vero) |
| --- | --- | --- | --- | --- | --- | --- | --- | --- |
| Cc1cn([C@H]2C[C@H](N=[N+]=[N-])[C@@H](CO)O2)c(=O)[nH]c1=O [ZIDOVUDINE] | > 10 µM | > 10 µM | > 10 µM | 0.0033 µM | 0.028 µM | > 100 µM | – | – |
| CCOC(=O)[C@H](C)NP(=O)(OC[C@H]1O[C@@H](n2cc(I)c3c(N)ncnc32)[C@](C)(F)[C@@H]1O)Oc1ccccc1 (some centres not stated) | > 10 µM | > 10 µM | > 10 µM | 58.1 µM | > 100 µM | 17.4 µM | 13.5 µM | 17.8 µM |
| CNc1ncnc2c1c(F)cn2[C@@H]1O[C@H](CO)[C@@H](O)[C@@]1(C)F | > 10 µM | > 10 µM | > 10 µM | > 100 µM | > 100 µM | > 100 µM | > 100 µM | > 100 µM |
| C=Cc1cn([C@H]2O[C@H](CO)[C@@H](O)[C@@]2(C)F)c2ncnc(N)c12 | 8.3 µM | 5.6 µM | 18.4 µM | 35.5 µM | 65.2 µM | 21 µM | 16 µM | 14.6 µM |
| CCOC(=O)[C@H](C)NP(=O)(OC[C@H]1O[C@@H](n2cc(F)c3c(N)ncnc32)[C@](C)(F)[C@@H]1O)Oc1ccccc1 (some centres not stated) | > 10 µM | > 10 µM | > 10 µM | 39.4 µM | 98.8 µM | > 100 µM | > 100 µM | > 100 µM |
| CCOC(=O)[C@H](C)NP(=O)(OC[C@H]1O[C@@H](n2cc(I)c3c(N)nc(N)nc32)[C@](C)(F)[C@@H]1O)Oc1ccccc1 (some centres not stated) | > 10 µM | > 10 µM | > 10 µM | 26.7 µM | > 100 µM | 67.4 µM | > 100 µM | 65.1 µM |
| C=Cc1cn([C@@H]2O[C@H](CO)[C@@H](O)[C@@]2(C)F)c2ncnc(N)c12 | 4.5 µM | 1.8 µM | 7.6 µM | 14.7 µM | 44.8 µM | 4.8 µM | 3.5 µM | 10.1 µM |
| C[C@@]1(F)[C@H](O)[C@@H](CO)O[C@H]1n1cc(F)c2c(N)ncnc21 | – | > 10 µM | > 10 µM | > 100 µM | > 100 µM | > 100 µM | > 100 µM | > 100 µM |
| COc1ncnc2c1ccn2[C@H]1O[C@H](CO)[C@@H](O)[C@@]1(C)F | > 10 µM | > 10 µM | – | ≥ 100 µM | ≥ 100 µM | > 100 µM | > 100 µM | > 100 µM |
| C[C@@]1(F)[C@H](O)[C@@H](CO)O[C@H]1n1cc(Br)c2c(N)ncnc21 | < 10 µM | < 10 µM | > 10 µM | > 100 µM | > 100 µM | 74.2 µM | 50.5 µM | 53.1 µM |
| C#Cc1cn([C@@H]2O[C@H](CO)[C@@H](O)[C@@]2(C)F)c2nc(N)nc(N)c12 | – | > 10 µM | – | 84.4 µM | > 100 µM | > 100 µM | > 100 µM | > 100 µM |
| CCc1cn([C@@H]2O[C@H](CO)[C@@H](O)[C@@]2(C)F)c2ncnc(N)c12 | – | < 10 µM | – | 19 µM | > 100 µM | 20.7 µM | > 100 µM | > 100 µM |
| C[C@@]1(O)[C@H](O)[C@@H](CO)O[C@H]1n1ccc(N)nc1=O | > 10 µM | 2.8 µM | 9.6 µM | 47.5 µM | 100 µM | 47.4 µM | 54.4 µM | > 100 µM |
| C#Cc1cn([C@H]2O[C@H](CO)[C@@H](O)[C@@]2(C)F)c2ncnc(N)c12 | > 10 µM | < 10 µM | > 10 µM | 95.2 µM | – | > 100 µM | > 100 µM | > 100 µM |
| C[C@@]1(F)[C@H](O)[C@@H](CO)O[C@H]1n1cc(Cl)c2c(N)ncnc21 | > 10 µM | < 10 µM | > 10 µM | 82.4 µM | – | 18.5 µM | > 100 µM | > 100 µM |
| COC(=O)/C=C/c1cn([C@@H]2O[C@H](CO)[C@@H](O)[C@@]2(C)F)c2ncnc(N)c12 | – | > 10 µM | > 10 µM | > 100 µM | > 100 µM | > 100 µM | > 100 µM | > 100 µM |
| CCc1cn([C@H]2O[C@H](CO)[C@@H](O)[C@@]2(C)F)c2ncnc(N)c12 | > 10 µM | > 10 µM | > 10 µM | 95.5 µM | – | > 100 µM | > 100 µM | > 100 µM |
| C[C@@]1(F)[C@H](O)[C@@H](CO)O[C@@H]1n1cc(F)c2c(N)ncnc21 | > 10 µM | > 10 µM | – | > 100 µM | – | > 100 µM | 8.1 µM | > 100 µM |
| C[C@@]1(F)[C@H](O)[C@@H](CO)O[C@@H]1n1cc(Cl)c2c(N)ncnc21 | – | < 10 µM | – | > 100 µM | > 100 µM | > 100 µM | 96 µM | > 100 µM |
| CNc1ncnc2c1c(F)cn2[C@H]1O[C@H](CO)[C@@H](O)[C@@]1(C)F | – | > 10 µM | – | > 100 µM | – | > 100 µM | > 100 µM | > 100 µM |
| COc1ncnc2c1ccn2[C@@H]1O[C@H](CO)[C@@H](O)[C@@]1(C)F | – | > 10 µM | > 10 µM | 24.8 µM | 85.6 µM | > 100 µM | > 100 µM | > 100 µM |
| C[C@@]1(F)[C@H](O)[C@@H](CO)O[C@@H]1n1ccc2c(N)nc(N)nc21 | – | > 10 µM | – | > 100 µM | > 100 µM | > 100 µM | > 100 µM | > 100 µM |
| C[C@@]1(F)[C@H](O)[C@@H](CO)O[C@@H]1n1ccc2c(N)ncnc21 | – | > 10 µM | – | > 100 µM | – | > 100 µM | > 100 µM | > 100 µM |
| C[C@@]1(F)[C@H](O)[C@@H](CO)O[C@@H]1n1cc(Br)c2c(N)ncnc21 | > 10 µM | < 10 µM | – | ≥ 100 µM | – | 89.1 µM | 76 µM | 71.1 µM |
| C[C@@]1(F)[C@H](O)[C@@H](CO)O[C@H]1n1cc(I)c2c(N)nc(N)nc21 | > 10 µM | > 10 µM | > 10 µM | 99.5 µM | – | 72.9 µM | 85.4 µM | 62.8 µM |
| C#Cc1cn([C@@H]2O[C@H](CO)[C@@H](O)[C@@]2(C)F)c2ncnc(N)c12 | – | < 10 µM | – | 59.1 µM | > 100 µM | 94.1 µM | > 100 µM | > 100 µM |
| C[C@@]1(F)[C@H](O)[C@@H](CO)O[C@@H]1n1cc(I)c2c(N)nc(N)nc21 | – | > 10 µM | – | > 100 µM | > 100 µM | > 100 µM | > 100 µM | > 100 µM |
| C[C@@]1(F)[C@H](O)[C@@H](CO)O[C@H]1n1ccc2c(N)ncnc21 | > 10 µM | > 10 µM | > 10 µM | > 100 µM | > 100 µM | > 100 µM | > 100 µM | > 100 µM |
